# Source: PubChem BioAssay
# Compounds with a hit are over-represented: about 5.1% of the library has one in this group of screens.
# STAT3 inh – STAT3 signaling inhibition | U3A cells, IL-6 STAT3-luciferase reporter, luminescence; host cell line lacks STAT1 | inhibition, % at 5.5 µM | 0.89% of 190,000 active;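 active = inhibition above the mean inhibition across all screened compounds plus 3 SD, cut at about 44% in these data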;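 also: 0% = DMSO only wells and 100% = 100 µM nifuroxazide control wells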
# STAT1 act – increases IFN-gamma driven STAT1 reporter signal; AID 932; NIH 3T3 STAT1-luciferase reporter, luminescence; 100% = IFN-gamma alone, no compound; 2.6% of 200,000 active; activation (% of control), % at 5.5 µM;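 active = activation above the screen-wide mean activation plus 3 SD, cut at about 130% in these data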;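 also: raw ratio to IFN-gamma control signal so 100% means no change and 0% no light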
# APP 5'UTR act – activates APP 5'UTR luciferase reporter; SH-SY5Y APP 5'UTR luciferase reporter, luminescence; zero percent = DMSO vehicle wells; activation, % at 2 µM; 1% of 190,000 active;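 active = activation above a set limit, based on mean plus 3 SD of controls, cut at about 140% in these data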
# NF-kB expr up – NF-kB expression increase, human neuronal cells; NF-kB reporter expression; active compounds read high; fold change at 12.5 µM; 1.6% of 190,000 active; in the data active = fold change above about 3.3
# STAT1 blocker – STAT1 signaling inhibition; NIH 3T3 STAT1-luciferase reporter, IFN-gamma, luminescence; inhibition, % at 5.5 µM; 0.35% of 200,000 active; AID 920;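 active = inhibition above a set limit, the mean inhibition across all tested compounds plus 3 SD, cut at about 34% in these data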;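 also: 0% = IFN-gamma with DMSO and 100% = IFN-gamma with 300 µM nifuroxazide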
# STAT3 act – increases IL-6 driven STAT3 reporter signal. U3A cells, IL-6 STAT3-luciferase reporter, luminescence; 100% = signal with IL-6 EC80 alone. activation (% of control), % at 5.6 µM. 0.91% of 190,000 active;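 active = activation above the screen-wide mean of compound activation plus 3 SD, cut at about 130% in these data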;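 also: 0% = background luminescence of wells with medium and substrate only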
#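 System – human U3A cells carrying STAT3-luciferase construct · Probe or stimulus – Interleukin-6, 33 ng/mL · Schedule – compound 1 h, then IL-6 6 h at 37 °C · Signal – luminescence from STAT3-driven luciferase reporter · Evaluation – percent of IL-6-only median luminescence · Benchmarks – IL-6-only high control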
# * hit, by the source's call; / = no result given.
SMILES,STAT3 inh,STAT1 act,APP 5'UTR act,NF-kB expr up,STAT1 blocker,STAT3 act
Brc1ccc(/C=N/Nc2ccc3ccccc3n2)cc1,2,126,30,3.3,-28,99
C/C(=N\OC(=O)NC(C)C)c1sc(-c2ccc(Cl)cc2)nc1C,8,117,39,5.8*,-19,95
CCCCCCCCn1cnc2c(N)c(C)c(C)cc21,0,112,-6,4.5*,-13,105
CCOC(=O)c1[nH]c2ccc(OC)cc2c1NC(C)=O,-2,104,9,1,-4,105
CC(C)(C)c1ccc(COn2ccnc2)cc1,4,102,5,1.3,-4,102
CCOC(=O)C1=C(C)NC(C)=C(C(=O)OCC)C1C(=O)OCC(=O)N(C)C1CCS(=O)(=O)C1 (configuration not stated),-5,102,8,1.1,-4,106
O=C(c1cccc(COc2ccc(Cl)cc2Cl)c1)N1CCN(c2ccccn2)CC1,11,115,173*,1.9,-16,92
CCOc1ccc(NC(=O)COc2ccccc2)c([N+](=O)[O-])c1,20,148*,78,4.1*,-52,90
Cc1ccc(N/C(N)=N/c2nc(CSc3nnc(C)s3)cc(=O)[nH]2)c(C)c1,-25,95,-93,3.1,5,135*
Cc1ccc(C2=NN(S(C)(=O)=O)C(c3cccs3)C2)cc1 (configuration not stated),-18,129*,72,3.8*,-32,117
O=C(COc1ccc(F)cc1)c1ccc2c(c1)CCCC2,8,137*,71,/,-42,102
COc1cccc(-c2cc(C(=O)NC3CCCC3)no2)c1,15,144*,18,4.9*,-50,89
CN1CCN(C(=O)NCC23CC4CC(CC(C4)C2)C3)CC1,-2,101,-9,1.1,-5,106
CC(=O)c1cn(CCC(C)C)c(=O)[nH]c1=O,-4,104,7,1,-5,108
Cc1cc(OCc2nc(-c3ccncc3)no2)cc(C)c1Cl,16,105,1,1.1,-5,91
O=C(Cc1ccc(NS(=O)(=O)c2ccc(F)cc2)cc1)NCc1ccccc1,10,94,27,0.94,6,94
COc1ccccc1C1N(c2ccc(Cl)cc2)C(=O)C2CCCN21 (configuration not stated),-39,95,0,0.96,5,134*
C/C(=C\C(=O)c1ccncc1)Nc1ccccc1O,29,98,8,6*,2,82
Nc1cc([N+](=O)[O-])ccc1Nc1ccccc1,-5,89,10,0.9,11,108
O=C(O)c1cccc(NC(=S)NC(=O)c2ccc(-c3ccccc3)cc2)c1,30,96,44,3.3*,5,76
CCCCOc1ccc(OC(=O)c2cccnc2)cc1,25,102,2,1.6,-2,81
CCC(=O)/C=C1/Sc2ccccc2N1CC,19,100,-29,0.74,-1,86
CCCCN(C)C(=O)c1nc2ccccn2c1CN1CCSCC1,-2,97,18,1.1,1,104
Cc1ccc(C(=O)Nc2ccc(N3CCCC3)cc2)cc1,4,140*,109,1,-47,99
O=C(O)CCN1C(=O)/C(=C\c2ccncc2)SC1=S,6,96,15,1.1,2,98
SMILES,STAT3 inh,STAT1 act,APP 5'UTR act,NF-kB expr up,STAT1 blocker,STAT3 act
NC(=O)c1cccnc1Nc1cccc([N+](=O)[O-])c1,-10,134*,88,2.5,-39,112
CCOc1cc(C(=O)OCC(=O)c2cc(C)n(CC3CCCO3)c2C)ccc1OCC(=O)N1CCOCC1 (configuration not stated),0,84,3,1.3,16,102
Nc1nc(-c2cccs2)cs1,-21,117,6,1.1,-19,122
O=C(CSc1ccc2c(c1)OCCO2)Nc1cccnc1,12,98,2,0.89,2,91
Cc1sc(=NC(=O)c2ccco2)n(C)c1-c1ccccc1,39,110,131,5.1*,-11,70
Oc1c(CN2CCCCC2)cc(Br)c2cccnc12,-37,96,-67,2.8,5,135*
COc1ccc(C(=O)N=c2sccn2C)cc1,21,128,54,2,-27,86
C(=N\Nc1ccccc1)/c1ccc(N2CCOCC2)cc1,19,121,106,1.4,-23,89
O=C(c1ccc(COc2ccccc2Cl)o1)N1CCCC1,19,80,-9,0.82,35*,84
N/C(=N\OC(=O)c1cccnc1)c1ccccc1Cl,19,131*,12,1.6,-36,90
CC(C)CC(COCc1ccc(C(F)(F)F)cc1)N1CCN(C(=O)c2ccc(C(F)(F)F)cc2)CCC1=O (configuration not stated),0,94,20,3.9*,6,98
COc1ccc(N(C)S(=O)(=O)c2cccc(C(=O)OCC(=O)Nc3sc4c(c3C#N)CCCCC4)c2)cc1,5,87,12,1.3,14,94
Cc1ccccc1-c1nc(-c2cccnc2)no1,-11,139*,76,3.7*,-43,112
COC(=O)CCC(=O)Nc1sc(C)c(C)c1C(N)=O,5,100,-9,1.2,-1,101
Cc1c(/C(O)=C2/C(=O)C(=O)N(CCN3CCOCC3)C2c2ccccn2)cnn1-c1ccccc1 (configuration not stated),88*,17,15,0.45,90*,25
Cc1cc(C)c(S(=O)(=O)Nc2cccc(S(=O)(=O)NC3=NCCC3)c2)c(C)c1,-3,107,-1,0.87,-7,103
CCOc1cc(/C=N/NC(=O)C(=O)N2CCCC2)ccc1O,3,85,-10,1.1,15,100
CCOc1ccc2nc(SCC(=O)N(C)C3CCS(=O)(=O)C3)[nH]c2c1 (configuration not stated),-1,103,0,1.3,-3,105
Clc1ccc(Sc2cc(Cl)c(-c3ccccc3)nn2)cc1,-52,98,-10,0.88,3,142*
c1ccc2c(NCCCN3CCOCC3)c3ccccc3nc2c1,-127,180*,-63,3.1,-88,215*
COc1ccc(NC(=O)Nc2ccc(Br)c(C)c2)cc1,6,145*,61,1.5,-49,103
O=c1oc2ccccc2cc1-c1csc(NN=C2CCCC2)n1,5,108,21,1.4,-8,95
COc1ccc2[nH]c(=O)c(-c3nnn(-c4ccccc4)n3)cc2c1,/,120,55,1.2,-20,/
